Laboratory results published in ChEMBL document CHEMBL1629603, “Voriconazole increases while itraconazole decreases plasma meloxicam concentrations” (Antimicrob Agents Chemother, 2009).
Calls of active or inactive are those of the source. The rule behind the calls is not given here.

Tests used:
Homo sapiens [1] = test: Inhibition of TxB2 production in human blood at 15 mg, po after 12 hrs by enzyme immunoassay pretreated with voriconazole at 400 mg, po every 12 hrs for 1 day and 200, po mg every 12 hrs for one additional day; assay type: functional
Procedure, shortened: (§1)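 Design: 12 healthy males, Latin-square three-phase crossover, 4-week washout; 15 mg oral meloxicam given fasted 1 h after the last voriconazole dose. Blood taken before and at 5, 8, 12, 24, 48 h into glass tubes without anticoagulant, clotted 1 h at 37°C. Serum TxB2 measured by enzyme immunoassay. Reported as percent decrease versus each subject's own baseline.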

Homo sapiens [2] = test: Inhibition of TxB2 production in human blood at 15 mg, po after 5 hrs by enzyme immunoassay pretreated with voriconazole at 400 mg, po every 12 hrs for 1 day and 200, po mg every 12 hrs for one additional day; assay type: functional; procedure, shortened: as §1
Homo sapiens [3] = test: Inhibition of TxB2 production in human blood at 15 mg, po after 8 hrs by enzyme immunoassay pretreated with voriconazole at 400 mg, po every 12 hrs for 1 day and 200, po mg every 12 hrs for one additional day; assay type: functional; procedure, shortened: as §1
Plasma [4] = test: Fraction unbound in human at 15 mg, po pretreated with voriconazole at 400 mg, po every 12 hrs for 1 day and 200, po mg every 12 hrs for one additional day; assay type: ADME, organism-based; settings: in vivo
Procedure, shortened: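 Healthy volunteers, open-label randomized crossover; 15 mg oral meloxicam given fasted 1 h after the last voriconazole dose. Plasma drawn 5 h post-dose; 1 ml ultrafiltered (YM30 filter, 1,200 x g, 25°C, 30 min). Unbound meloxicam measured by LC-MS/MS (positive ion, piroxicam internal standard; standards 0.5–50 ng/ml), all samples in one run.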

Homo sapiens [5] = test: Toxicity in human assessed as altered color vision changes at 400 mg, po every 12 hrs for 1 day and 200, po mg every 12 hrs for one additional day; assay type: organism-based; settings: in vivo
Homo sapiens [6] = test: Inhibition of TxB2 production in human blood at 15 mg, po after 24 hrs by enzyme immunoassay pretreated with voriconazole at 400 mg, po every 12 hrs for 1 day and 200, po mg every 12 hrs for one additional day; assay type: functional; procedure, shortened: as §1
Homo sapiens [7] = test: Toxicity in human assessed as photophobia at 400 mg, po every 12 hrs for 1 day and 200, po mg every 12 hrs for one additional day; assay type: organism-based; settings: in vivo
Homo sapiens [8] = test: Inhibition of TxB2 production in human blood at 15 mg, po after 48 hrs by enzyme immunoassay pretreated with voriconazole at 400 mg, po every 12 hrs for 1 day and 200, po mg every 12 hrs for one additional day; assay type: functional; procedure, shortened: as §1
Homo sapiens [9] = test: Inhibition of TxB2 production in human blood at 15 mg, po measured up to 48 hrs by enzyme immunoassay pretreated with itraconazole at 200 mg, po qd for 4 days; assay type: functional, organism-based
Procedure, shortened: (§2)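 Ex vivo COX-1 index in healthy volunteers. Blood drawn without anticoagulant before and 5, 8, 12, 24, 48 h after the single oral dose, then clotted 1 h at 37°C. Serum TxB2 measured by enzyme immunoassay. Percent decrease calculated against each subject's own predose baseline, within a crossover with control or azole-pretreated phases.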

Homo sapiens [10] = test: Inhibition of TxB2 production in human blood at 15 mg, po after 12 hrs by enzyme immunoassay; assay type: functional; procedure, shortened: as §2
Homo sapiens [11] = test: Inhibition of TxB2 production in human blood at 15 mg, po after 48 hrs by enzyme immunoassay; assay type: functional; procedure, shortened: as §2
[12] = Protein binding in human at 15 mg, po pretreated with voriconazole at 400 mg, po every 12 hrs for 1 day and 200, po mg every 12 hrs for one additional day measured after 5 hrs last post dose; assay type: ADME, organism-based; settings: plasma, read-out: PPB (converted)
Procedure, shortened: (§3)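 Plasma drawn 5 h after the single oral dose in each crossover phase (control, voriconazole 400 mg q12h day 1 then 200 mg q12h day 2, or itraconazole 200 mg daily for 4 days, last azole dose 1 h before). Ultrafiltered through a YM30 membrane at 1,200 x g, 25°C, 30 min. Free drug by LC-MS/MS; bound fraction derived from free versus total.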

Homo sapiens [13] = test: Inhibition of TxB2 production in human blood at 15 mg, po after 8 hrs by enzyme immunoassay; assay type: functional; procedure, shortened: as §2
[14] = AUC (0 to 72 hrs) in human at 15 mg, po; assay type: ADME, organism-based; design: dose 15 mg, time < 72 hr, route oral; settings: plasma
Procedure, shortened: (§4)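 Healthy male volunteers (n=12), randomized three-phase Latin-square crossover with 4-week washout; single oral dose after overnight fast, lunch at 4 h. Venous plasma sampled predose and 1–72 h, stored –70°C; total drug by LC-MS/MS (piroxicam internal standard). Cmax and Tmax read directly from concentration data; AUC0-72 by linear (rising) / log (descending) trapezoidal rule.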

Plasma [15] = test: Fraction unbound in human plasma at 15 mg, po; assay type: ADME, organism-based; settings: in vivo; procedure, shortened: as §3
[16] = Protein binding in human plasma at 15 mg, po after 5 hrs; assay type: ADME, organism-based; settings: read-out: PPB (converted); procedure, shortened: as §3
Homo sapiens [17] = test: Inhibition of TxB2 production in human blood at 15 mg, po after 48 hrs by enzyme immunoassay pretreated with itraconazole at 200 mg, po qd for 4 days; assay type: functional; procedure, shortened: as §2
[18] = Protein binding in human at 15 mg, po pretreated with itraconazole at 200 mg, po qd for 4 days measured after 5 hrs last post dose; assay type: ADME, organism-based; settings: plasma, read-out: PPB (converted); procedure, shortened: as §3
[19] = Tmax in human at 15 mg, po; assay type: ADME, organism-based; settings: in vivo; procedure, shortened: as §4
[20] = Cmax in human at 15 mg, po; assay type: ADME, organism-based; design: dose 15 mg, route oral; settings: in vivo; procedure, shortened: as §4
Homo sapiens [21] = test: Inhibition of TxB2 production in human blood at 15 mg, po after 5 hrs by enzyme immunoassay; assay type: functional; procedure, shortened: as §2
Homo sapiens [22] = test: Inhibition of TxB2 production in human blood at 15 mg, po after 24 hrs by enzyme immunoassay; assay type: functional; procedure, shortened: as §2
Plasma [23] = test: Fraction unbound in human at 15 mg, po pretreated with itraconazole at 200 mg, po qd for 4 days; assay type: ADME, organism-based; settings: in vivo, 96 h; procedure, shortened: as §3

For `C[C@@H](c1ncncc1F)[C@](O)(Cn1cncn1)c1ccc(F)cc1F` [VORICONAZOLE], which “inhibition (INH)” value (Homo sapiens [1]) is on record?
The value was 49%.

And the “inhibition (INH)” value (Homo sapiens [2])?
The value was 37%.

What about the “inhibition (INH)” value (Homo sapiens [3]) of the same compound?
Its value is 46%.

What about the Fu (Plasma [4]) of the same compound?
Its Fu is 0.17%.

And the Activity (Homo sapiens [5])?
Its Activity is “Toxic”.

What about the “inhibition (INH)” value (Homo sapiens [6]) of the same compound?
The value was 31%.

And the Activity (Homo sapiens [7])?
Its Activity is “Toxic”.

And the “inhibition (INH)” value (Homo sapiens [8])?
The value was 14%.

With `Cc1cnc(NC(=O)C2=C(O)c3ccccc3S(=O)(=O)N2C)s1` [MELOXICAM] as the compound, how does the inhibition (Homo sapiens [9]) read?
The inhibition was “inactive”.

What about the “inhibition (INH)” value (Homo sapiens [10]) of the same compound?
The value was 56%.

And the “inhibition (INH)” value (Homo sapiens [11])?
Its value is 25%.

And the fraction unbound at 5 h [12]?
Its fraction unbound at 5 h is 0.0017.

And the “inhibition (INH)” value (Homo sapiens [13])?
The value was 37%.

And the AUC(0-t) at 72 h [14]?
The AUC(0-t) at 72 h was 32400 ng·h/mL.

What about the Fu (Plasma [15]) of the same compound?
Its Fu is 0.18%.

And the fraction unbound at 5 h [16]?
The fraction unbound at 5 h was 0.0017.

What about the “inhibition (INH)” value (Homo sapiens [17]) of the same compound?
The value was 29%.

And the fraction unbound at 5 h [18]?
The fraction unbound at 5 h was 0.0018.

What about the Tmax [19] of the same compound?
The Tmax was 4 h.

And the Cmax [20]?
The Cmax was 1250 ng/mL.

What about the “inhibition (INH)” value (Homo sapiens [21]) of the same compound?
The value was 30%.

What about the “inhibition (INH)” value (Homo sapiens [22]) of the same compound?
The value was 28%.

For `CCC(C)n1ncn(-c2ccc(N3CCN(c4ccc(OCC5COC(Cn6cncn6)(c6ccc(Cl)cc6Cl)O5)cc4)CC3)cc2)c1=O` (stereo not drawn) [ITRACONAZOLE], which Fu (Plasma [23]) is on record?
Its Fu is 0.18%.
